MEKK2mut PB1 HTS: signal of MEK5 binding to mutant human MEKK2 PB1 domain. 290,000 compounds, 0.35% hits. bead flow cytometry, Alexa488-MEK5 binding to MEKK2 mutant. percent response, % at 10 µM. AID 1530; in the data active = percent response above about 24%, passing the limit was not always enough
T cruzi inh: T. cruzi replication inhibition; 300,000 compounds, 1.4% hits; T. cruzi beta-gal in NIH3T3, luminescence, 90 h; inhibition, % (no concentration beside the values); AID 1885;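 active = mean inhibition across valid replicates above about 55%, limit read from the data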;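 note: signal also drops with host cell toxicity which is not excluded here; 0% = plate median of DMSO wells and 100% = zero luminescence signal; higher percent means less beta-gal luminescence so fewer parasites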
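Assay system: NIH/3T3 host cells with β-galactosidase reporter T. cruzi; input: 5,000 host fibroblasts per well; compound: single 50 nL compound addition per well in DMSO; timing: ≥90 h infection period, 3 h prior cell attachment; measured by: GalScreen β-gal luminescence, detergent lysis, 60 min; evaluation: percent inhibition of parasite-derived β-gal signal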
HCV NS3 hel inh: blocks Hepatitis C virus NS3 helicase unwinding; inhibition, % at 10.9 µM; NS3 helicase DNA unwinding, Cy5 molecular beacon fluorescence; 290,000 compounds, 0.56% hits;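 active = inhibition above the mean of all tested compounds plus 3 SD, set per campaign, cut at about 35% in these data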;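 note: 0% = DMSO wells and 100% = thioflavine S control wells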
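assay system = NS3 helicase fragment of HCV | buffer or medium = MOPS pH 6.5, MgCl2, DTT, Tween20, BSA | timing = 60 min unwinding reaction at 25 °C after ATP addition | signal = Cy5 beacon fluorescence read at start and 1 h | read-out basis = % inhibition of unwinding | control set = low DMSO, high thioflavine S at 110 µM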
DNA FID counter: counter-screen for HCV NS3 helicase inhibitors: DNA intercalator displacement; 290,000 compounds, 0.17% hits; inhibition, % at 7.9 µM; DNA fluorescent intercalator displacement, fluorescence; in the data active = inhibition above about 37%;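 note: 0% = vehicle and 100% = reference compound; higher means more ethidium bromide displaced from hairpin DNA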
MEKK3 PB1 HTS: raises or lowers MEK5 binding to the human MEKK3 PB1 domain; binding response (% of control), % at 10 µM; 290,000 compounds, 1.4% hits; Q99759; AID 1529; bead-based flow cytometry, Alexa488-MEK5 binding to MEKK3; actives lie on both sides; 0 = blocked by unlabeled MEK5, 100 = vehicle;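 active = binding response more than 3 SD above or below the average of its plate-row segment, actives on both sides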;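 note: Alexa488 bead fluorescence after subtracting the streptavidin-only scavenger bead signal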
Target sequence (Q99759 whole entry, looked up, the tested form may be a part): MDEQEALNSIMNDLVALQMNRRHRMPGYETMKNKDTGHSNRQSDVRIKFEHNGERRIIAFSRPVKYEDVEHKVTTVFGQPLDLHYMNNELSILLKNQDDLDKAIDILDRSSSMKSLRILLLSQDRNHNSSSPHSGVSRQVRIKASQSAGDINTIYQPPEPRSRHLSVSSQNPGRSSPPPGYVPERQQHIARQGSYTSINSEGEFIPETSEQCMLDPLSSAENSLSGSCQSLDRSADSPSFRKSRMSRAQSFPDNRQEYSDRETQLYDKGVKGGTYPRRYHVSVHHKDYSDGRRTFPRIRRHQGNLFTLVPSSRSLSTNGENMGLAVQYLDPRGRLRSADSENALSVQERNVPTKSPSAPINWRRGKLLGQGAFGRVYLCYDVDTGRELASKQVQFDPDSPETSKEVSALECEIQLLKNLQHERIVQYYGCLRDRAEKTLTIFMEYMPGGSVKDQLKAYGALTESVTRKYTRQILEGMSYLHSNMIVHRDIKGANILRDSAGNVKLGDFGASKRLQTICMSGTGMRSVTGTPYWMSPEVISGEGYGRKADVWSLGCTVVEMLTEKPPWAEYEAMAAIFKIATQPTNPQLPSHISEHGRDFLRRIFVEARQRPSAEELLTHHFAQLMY
MEKK2wt PB1 HTS: raises or lowers MEK5 binding to wildtype human MEKK2 PB1 domain | Q9Y2U5 | bead flow cytometry, Alexa488-MEK5 binding to MEKK2 WT; actives lie on both sides | binding response (% of control), % at 10 µM | 290,000 compounds, 1.1% hits | AID 1531; in the data active = binding response below about 67% or above about 130%
Starred values were filed as active, the others as inactive; · = not tested or not shown; [ ] = dose if it differs, or a comment. Sampled rows, rich in hits. Any-hit rate of the full collection: about 4.1%.

SMILES	MEKK2mut PB1 HTS	T cruzi inh	HCV NS3 hel inh	DNA FID counter	MEKK3 PB1 HTS	MEKK2wt PB1 HTS
Cc1ccc(OCc2cc(C(=O)N(C)Cc3cnc4ccccn34)no2)cc1C	1	2	-22	-7	106	108
COc1ccc(NC(=O)N2CCC(n3cnc4ccccc43)CC2)cc1	7	0	-1	-8	102	106
FC(F)(F)c1cccc(NC(=S)NNC(=S)Nc2ccc(Cl)cc2)c1	-2	56*	-11	20	100	98
COC(=O)c1ccc(NC(=O)CSc2nncn2-c2ccccn2)cc1	-24	-6	-3	-12	0.0*[inhibitor]	-11*[inhibitor]
O=C(Cn1nc(CNc2ccc(Cl)cc2)[n+]2c1CCCCC2)c1ccc(Br)cc1	0	32	-65	23	99	120
COc1cc(NS(=O)(=O)c2ccc(Br)s2)cc(OC)c1	9	0	-6	-3	88	-14*
COc1cc(C(=O)Nc2ccc(Nc3ccccc3)cc2)cc(OC)c1OC	2	11	-8	-11	101	102
N#Cc1c(N)nc(SCc2ccncc2)c(C#N)c1-c1cccs1	-6	64*	-16	1	83	92
O=S1(=O)C=C(Sc2nc3ccccc3s2)c2ccccc21	-3	69*	0	-2	99	92
Cc1cc(NCc2ccccc2)nc2ccccc12	3	39	-13	8	99	106
CC(NC(=O)CN1C(=O)NC(Cc2ccccc2)(Cc2ccccc2)C1=O)C12CC3CC(CC(C3)C1)C2 (stereo unspecified)	-2	61*	-10	-32	100	99
CC(=O)N1CCN(Cc2nc3cc(NC(=O)COc4cccc(C)c4)ccc3n2C)CC1	3	-6	-7	-11	101	99
CC1CC(C)CN(CCCNC(=O)c2ccc3c(c2)NC(=O)CS3)C1 (stereo unspecified)	-5	6	-1	11	96	96
COc1ccc2sc(N(CCN(C)C)C(=O)c3ccc4ccccc4c3)nc2c1	15	36	-16	6	100	125
Cc1ccc(NC(=O)Nc2ccc3c(c2)C(=O)OC3)cc1Cl	-4	9	2	-2	97	96
CCc1cccc(C)c1NC(=O)COC(=O)c1c2c(nc3ccccc13)/C(=C\c1cccs1)CCC2	-2	59*	5	-4	102	102
COc1ccccc1C(=O)Nc1c(C(=O)N(CCN(C)C)Cc2ccco2)oc2ccccc12	22	40	-77	37*	101	133
O=C(CCNS(=O)(=O)c1c(Cl)cccc1Cl)OCC(=O)c1ccccc1	-2	0	-4	-12	90	97
O=C(NC(N1CCOCC1)C(Cl)(Cl)Cl)c1cc([N+](=O)[O-])cc([N+](=O)[O-])c1 (stereo unspecified)	-11	94*	2	-7	97	93
O=C(Cn1c(=O)c2cccn2c2ccc(F)cc21)NCCCN1CCN(c2ccccc2F)CC1	27*	23	-23	19	108	156*
COc1ccc(C(=O)NCCS(=O)(=O)N2CCN(Cc3ccccc3)CC2)cc1	·	2	·	·	·	·
COc1ccc(/C=C/C(=O)c2cc(F)ccc2OC(=O)c2ccccc2C)cc1OC	0	-23	-17	-21	150*	108
COc1ccc2[nH]c(=O)c(CN(C(=O)c3cccnc3)c3ccc(C)cc3C)cc2c1	4	8	1	-34	102	-3.0*
Cc1ccc(-n2nnnc2CNC(=O)c2ccc([N+](=O)[O-])o2)cc1C	·	57*	·	·	·	·
O=C(/C(=C/c1ccc(Cl)cc1)c1nc2ccccc2[nH]1)c1ccccc1	-2	68*	-10	-1	104	100
O=C(CSc1ncc(-c2ccccc2)n1C1CCCC1)N1CCc2ccccc21	3	64*	-17	8	100	106
CCN(c1ccc2c(c1)OCO2)S(=O)(=O)c1cc(Br)cc2c1N(C(C)=O)CC2	-1	63*	2	-3	96	99
